Source: PubChem BioAssay (Johns Hopkins Ion Channel Center)
Rows were chosen to be rich in hits. Some 3.1% of all compounds tested hit in one or more screens of this group.
KCNK3 inh: human KCNK3 channel inhibition, primary screen; O14649; CHO-KCNK3 thallium flux, FluxOR fluorescence; stronger effect = lower value; B-score at 10 µM; hit rate 0.84% among 340,000; AID 602410;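 active = B-score under library mean minus 4 SD, starting fluorescence ratio at most library mean plus 5 SD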;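 note: more negative B-score means stronger inhibition of thallium flux through KCNK3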
KCNQ1 pot: potentiates or activates the human KCNQ1 potassium channel | CHO-K1 KCNQ1, thallium flux FluxOR fluorescence; stronger effect = higher value | hit rate 0.35% among 310,000 | B-score at 10 µM | P51787;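 active = fluorescence ratio B-score, a plate-corrected score, at least three library SD, with initial intensity B-score within 5 SD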
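Assay system: CHO-K1 cells stably expressing KCNQ1. Medium: assay buffer for compound exposure, DMSO matched across wells. Timing: 37 °C overnight plating, 90-min dark dye load, 20-min compound pretreatment. Signal: kinetic FluxOR fluorescence, 10 s baseline plus 110 s post-stimulus.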
KCNK9 block: blocks the human KCNK9 two-pore domain potassium channel; HEK293 KCNK9, FluxOR thallium flux fluorescence; stronger effect = lower value; Q9NPC2; B-score at 10 µM; hit rate 1.2% among 310,000; AID 488922;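 active = ratio B-score over 3 SD below the library mean, with starting fluorescence within 5 SD of its mean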;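 note: negative B-score means less thallium flux so channel inhibition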
Target sequence (Q9NPC2 whole entry, looked up, the tested form may be a part): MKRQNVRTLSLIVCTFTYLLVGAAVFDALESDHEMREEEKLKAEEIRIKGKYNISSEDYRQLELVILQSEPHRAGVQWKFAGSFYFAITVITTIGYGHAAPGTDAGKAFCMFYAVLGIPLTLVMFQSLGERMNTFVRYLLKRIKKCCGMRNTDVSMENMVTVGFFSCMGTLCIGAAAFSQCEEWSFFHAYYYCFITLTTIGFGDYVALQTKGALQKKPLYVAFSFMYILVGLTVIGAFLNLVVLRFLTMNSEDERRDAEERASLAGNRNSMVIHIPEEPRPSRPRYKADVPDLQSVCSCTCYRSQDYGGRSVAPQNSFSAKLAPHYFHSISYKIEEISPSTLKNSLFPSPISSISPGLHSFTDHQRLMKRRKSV
hERG rescue: compounds protecting human hERG from proarrhythmic drug block; Q12809; CHO-hERG, FluxOR thallium flux, dofetilide IC70 present; activation (rescue from dofetilide block), less the hit threshold, % at 10 µM; hit rate 0.51% among 310,000; AID 1511;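 active = activation above the mean of controls blocked by dofetilide plus 5 SD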;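 note: thallium influx through hERG after potassium depolarization seen as dye fluorescence rise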
KCNQ1 block: human KCNQ1 channel inhibition. AID 2642. hit rate 1.3% among 310,000. P51787. CHO-K1 KCNQ1, FluxOR thallium flux fluorescence; stronger effect = higher value. B-score at 10 µM;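 active = compounds whose thallium flux B-score, printed positive for inhibition, exceeds three library SD while starting fluorescence stays within three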;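 note: channel opened by potassium depolarization with thallium stimulus after 20 min compound exposure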
KCNK3 inh conf: human KCNK3 channel inhibition, confirmation assay. CHO-KCNK3 thallium flux, FluxOR fluorescence; 0% buffer, 100% carvedilol maximal block. hit rate 99% among 2,400. AID 651638. ratio percent of control, % at 10 µM. shares compounds with KCNK3 inh;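 active = ratio percent of control, averaged over triplicates, above buffer control mean plus 5 SD, cut at about 64% in these data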;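 note: ratio is the fluorescence rise from min to max over baseline after thallium stimulus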
KCNK3 uninduced: counter-screen for KCNK3 inhibitors: effect in non-induced cells | shares compounds with KCNK3 inh | hit rate 40% among 2,400 | non-induced KCNK3 parental cells, FluxOR thallium flux; stronger effect = lower value | thallium flux ratio (lower = more inhibition) at 10 µM;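 active = thallium flux ratio, averaged over three wells, more than 5 SD below the buffer control mean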;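 note: host cells are CHO cells without KCNK3 induction; ratio is peak minus trough fluorescence over baseline then normalized to buffer controls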
Active calls of the source: *.

`COc1cc(/C=C2\SC(=Nc3ccccc3)N(Cc3ccco3)C2=O)ccc1OC(C)C(=O)O` (stereo not drawn) gave KCNK3 inh inactive, KCNQ1 pot inactive, KCNK9 block inactive, hERG rescue -10 and KCNQ1 block inactive.
For CCOc1ccc(-c2nc(CSCC(=O)N3CCN(c4cccc(OC)c4)CC3)c(C)o2)cc1 the results were KCNK3 inh -12*, KCNQ1 pot inactive, KCNK9 block inactive, hERG rescue -15, KCNQ1 block inactive, KCNK3 inh conf 138* and KCNK3 uninduced 0.15*.
For CC1CCN(S(=O)(=O)c2ccc(C(=O)N3CCCC(C(F)(F)F)C3)cc2)CC1 (stereo not drawn) the results were KCNK3 inh inactive, KCNQ1 pot inactive, KCNK9 block inactive, hERG rescue -12 and KCNQ1 block inactive.
Screening Cc1cccc(N2CCN(C(=O)COc3ccc4c(C)cc(=O)oc4c3C)CC2)c1C returned KCNK3 inh -9*, KCNQ1 pot inactive, KCNK9 block inactive, hERG rescue -5, KCNQ1 block 7*, KCNK3 inh conf 81* and KCNK3 uninduced inactive.
Cc1ccc(C23CC4CC(CC(C(=O)OCC(=O)NC5CCS(=O)(=O)C5)(C4)C2)C3)cc1 (stereo not drawn) was read as KCNK3 inh inactive, KCNQ1 pot inactive, KCNK9 block inactive, hERG rescue -6 and KCNQ1 block inactive.
Screening CCCCNC(=S)N1CCN(C(c2ccccc2)c2ccccc2)CC1 returned KCNK3 inh -11*, KCNQ1 pot inactive, KCNK9 block -6.8*, hERG rescue -28, KCNQ1 block inactive, KCNK3 inh conf 93* and KCNK3 uninduced 0.11*.
`CCOc1ccc2[nH]c3c(=O)n(CCc4ccc(OC)cc4)cnc3c2c1` gave KCNK3 inh inactive, KCNQ1 pot inactive, KCNK9 block inactive, hERG rescue -6 and KCNQ1 block inactive.
`OCCNNC(=S)NC1CC2C=CC1C2` (stereo not drawn) gave KCNK3 inh inactive, KCNQ1 pot inactive, KCNK9 block inactive, hERG rescue -3 and KCNQ1 block inactive.
For Cc1ccc(N(C)S(=O)(=O)c2cccc(C(=O)NCCCN3CCCC3=O)c2)cc1 the results were KCNK3 inh inactive.
O=C(N/N=C/c1cccc(Oc2ccccc2)c1)c1cccc(O)c1 was read as KCNK3 inh -13*, KCNQ1 pot inactive, KCNK9 block inactive, hERG rescue -27, KCNQ1 block inactive, KCNK3 inh conf 131* and KCNK3 uninduced 0.12*.
Screening CCn1c2ccccc2c2nnc(SCc3ccccc3)nc21 returned KCNK3 inh -12*, KCNQ1 pot inactive, KCNK9 block -6.6*, hERG rescue -13, KCNQ1 block inactive, KCNK3 inh conf 106* and KCNK3 uninduced inactive.
CCCCN1CN(S(=O)(=O)c2ccc(OC)cc2)c2nc3ccccc3nc21 was read as KCNK3 inh -8.9*, KCNQ1 pot inactive, KCNK9 block inactive, hERG rescue -9, KCNQ1 block inactive, KCNK3 inh conf 90* and KCNK3 uninduced inactive.
`CCOC(=O)c1sc2nc(C)nc(NCc3ccc(Cl)cc3)c2c1C` gave KCNK3 inh -11*, KCNQ1 pot inactive, KCNK9 block inactive, hERG rescue -16, KCNQ1 block inactive, KCNK3 inh conf 121* and KCNK3 uninduced 0.13*.
For CC(=O)N(/N=C1/C(=O)Nc2ccccc21)c1ccccc1 the results were KCNK3 inh -9*, KCNQ1 pot inactive, KCNK9 block inactive, hERG rescue -9, KCNQ1 block inactive, KCNK3 inh conf 125* and KCNK3 uninduced 0.12*.
Screening Cc1ccc(NC(=O)C(Cc2ccccc2)n2cccc2)cc1 (stereo not drawn) returned KCNK3 inh inactive, KCNQ1 pot inactive, KCNK9 block inactive, hERG rescue -10 and KCNQ1 block inactive.
`O=[N+]([O-])c1ccc(-c2ccc(/C=N/Nc3nc(N4CCCC4)nc(N4CCCC4)n3)o2)cc1` gave KCNK3 inh -9.8*, KCNQ1 pot inactive, KCNK9 block inactive, hERG rescue -19, KCNQ1 block 7*, KCNK3 inh conf 141* and KCNK3 uninduced 0.11*.
For COc1ccc(/C(C)=N/NS(=O)(=O)c2cc(C)ccc2C)c(OC)c1 the results were KCNK3 inh -10*, KCNQ1 pot inactive, KCNK9 block inactive, hERG rescue -8, KCNQ1 block inactive, KCNK3 inh conf 97* and KCNK3 uninduced inactive.
`COCCC(=O)N1CCCC(C(=O)c2ccc3c4c(cccc24)CC3)C1` (stereo not drawn) gave KCNK3 inh -11*, KCNQ1 pot inactive, KCNK9 block inactive, hERG rescue -8, KCNQ1 block inactive, KCNK3 inh conf 86* and KCNK3 uninduced 0.15*.
COc1ccc(Br)cc1/C=N/NC(=O)c1nc(-c2ccccc2)n2c1CCCCC2 was read as KCNK3 inh -12*, KCNQ1 pot inactive, KCNK9 block inactive, hERG rescue -8, KCNQ1 block 6*, KCNK3 inh conf 113* and KCNK3 uninduced 0.14*.
`CC(=O)c1ccc(N(CC(=O)NC2CCCCC2)C(=O)CNC(=O)c2ccco2)cc1` gave KCNK3 inh inactive, KCNQ1 pot inactive, KCNK9 block inactive, hERG rescue -3 and KCNQ1 block inactive.
Screening COc1ccc(/C=C2\COc3ccccc3C2=O)cc1OC returned KCNK3 inh inactive, KCNQ1 pot inactive, KCNK9 block inactive, hERG rescue -1 and KCNQ1 block inactive.
For CN(C)CCCN=Cc1c(O)n(Cc2ccccc2)c(=O)c2ccccc12 the results were KCNK3 inh -11*, KCNQ1 pot inactive, KCNK9 block -7.2*, hERG rescue -11, KCNQ1 block inactive, KCNK3 inh conf 98* and KCNK3 uninduced inactive.
CC(=O)C1=C(C)NC(SCC(N)=O)=C(C#N)C1C (stereo not drawn) was read as KCNK3 inh inactive, KCNQ1 pot inactive, KCNK9 block inactive, hERG rescue -5 and KCNQ1 block inactive.
Screening CCOC(=O)c1cnc(SCC(=O)N2CCOCC2)nc1N returned KCNK3 inh inactive, KCNQ1 pot inactive, KCNK9 block inactive, hERG rescue -8 and KCNQ1 block inactive.
Screening CCN(CC)c1ccc2cc(C(C)=O)c(=O)oc2c1 returned KCNK3 inh inactive, KCNQ1 pot inactive, KCNK9 block inactive, hERG rescue -25 and KCNQ1 block inactive.
N#Cc1cn(CCCOc2ccccc2)c2ccccc12 was read as KCNK3 inh -9.5*, KCNQ1 pot inactive, KCNK9 block inactive, hERG rescue -7, KCNQ1 block inactive, KCNK3 inh conf 115* and KCNK3 uninduced 0.14*.
